Measured values as given in the EternaBench riboswitch data.

System: MS2 coat protein
Assay: apparent Kd, MS2 coat protein; higher = weaker binding; RNA-MaP array; tryptophan 2.4 mM where present
Method in brief: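 The apparent Kd comes from binding curves fitted cluster by cluster, filtered, and summarised as a median. Those curves followed SNAP-549-labelled MS2 coat protein from 0.7 or 1.5 nM, doubling to 3 µM, on Illumina sequencing-chip clusters where stalled E. coli RNA polymerase had transcribed the designs, without and then with constant ligand. The buffer was 100 mM Tris-HCl pH 7.5, 80 mM KCl, 4 mM MgCl2, BSA, DTT, yeast tRNA and Tween-20, and green signal was normalised to red-channel RNA signal and control-cluster median Fmax.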

| Sequence | apparent Kd (designed as: OFF switch for tryptophan, no ligand) | apparent Kd (ligand present: tryptophan, designed as: OFF switch for tryptophan) | apparent Kd (designed as: ON switch for tryptophan, no ligand) | apparent Kd (ligand present: tryptophan, designed as: ON switch for tryptophan) |
| --- | --- | --- | --- | --- |
| AGCGUGCAUCGGAAAACGAUGUACGCAAAUCGAGGACCGGUACGGCCGCCACUCGUCCUCAACAUGAGGAUCACCCAUGUAAUAA | 19.1 nM | 34.7 nM | – | – |
| AGACCCUUCACGGCCGCCACUCAUUUUAAGUAGAGAGAGUACAUGAGGAUCACCCAUGUGAGAGAGAGGACCGGGUGAGAUAUUA | – | – | 17.5 nM | 19.6 nM |
